STAT3 inh-1: STAT3 signaling inhibition; 190,000 tested, 0.89% active; U3A cells, IL-6 STAT3-luciferase reporter, luminescence; host cell line lacks STAT1; inhibition, % at 5.5 µM;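 active = inhibition above the mean inhibition across all screened compounds plus 3 SD, cut at about 44% in these data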
STAT1 activator: activators of IFN-gamma induced STAT1 signaling; activation (% of control), % at 5.5 µM; NIH 3T3 STAT1-luciferase reporter, luminescence; 100% = IFN-gamma alone, no compound; 200,000 tested, 2.6% active;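 active = activation above the screen-wide mean activation plus 3 SD, cut at about 130% in these data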
STAT1 blocker: inhibitors of IFN-gamma induced STAT1 signaling; NIH 3T3 STAT1-luciferase reporter, luminescence; inhibition, % at 5.5 µM; 200,000 tested, 0.35% active; AID 920;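 active = inhibition above a set limit, the mean inhibition across all tested compounds plus 3 SD, cut at about 34% in these data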
STAT3 act: activators of IL-6 induced STAT3 signaling | AID 871 | U3A cells, IL-6 STAT3-luciferase reporter, luminescence; 100% = signal with IL-6 EC80 alone | 190,000 tested, 0.91% active | activation (% of control), % at 5.6 µM;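 active = activation above the screen-wide mean of compound activation plus 3 SD, cut at about 130% in these data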
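Material: human STAT1-deficient U3A cells with stable STAT3-luciferase reporter / Probe or stimulus: IL-6 stimulus at 33 ng/mL final / Schedule: 1 h compound pre-exposure, 6 h IL-6 stimulation, 37 °C / Technique: luminescence / Read-out basis: percent of IL-6-only median luminescence / Control set: IL-6-only high control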
HSV augment: HSV replication enhancement; 220,000 tested, 0.005% active; maximum fold increase; HSV replication augmentation in cells, fold increase; in the data active = maximum fold increase above about 1.5; inconclusive = no clear call, values can overlap the other calls; tested in PC3 cells
KCC2 mod: KCC2 (human) Cl- transport modulation | KCC2 cells, thallium flux FluoZin-2 fluorescence | B-score of Tl+ flux slope (higher = more flux/activation; lower = inhibition) at 10 µM | 190,000 tested, 2.2% active | AID 1456;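 active = thallium flux slope and its plate-corrected score both differing from the plate sample mean at a set confidence after two filtering rounds, in either direction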;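 also: slope of fluorescence scaled to starting intensity during 10 to 20 s after thallium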
STAT3 inh-2: STAT3 inhibition, confirmation assay. shares compounds with STAT3 inh-1. 1,200 tested, 45% active. U3A cells, IL-6 STAT3 luciferase reporter, luminescence; cell line lacks STAT1. inhibition, % at 5.7 µM. AID 1265;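 active = inhibition above the hit cutoff computed for the primary STAT3 screen, cut at about 44% in these data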
NFkB inh 2: counter-screen for STAT3 inhibitors: NF-kappaB inhibition; shares compounds with STAT3 inh-1; HEK293T NF-kB luciferase reporter, TNF-alpha induced; inhibition, % at 5.7 µM; 1,200 tested, 36% active;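 active = inhibition above the mean of solvent-only control wells plus 3 SD, cutoff set per campaign, cut at about 13% in these data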
STAT1 inh STAT3c: counter-screen for STAT3 inhibitors: STAT1 inhibition. AID 1317. inhibition, % at 5.7 µM. NIH 3T3 STAT1-luciferase reporter, IFN-gamma induced, luminescence. shares compounds with STAT3 inh-1. 1,200 tested, 27% active;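 active = inhibition above the mean plus 3 SD of solvent-only control wells, limit set per screening run, cut at about 16% in these data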
Each line names hits and unclear results; the compound was inactive in the other large screens (follow-up assays come after a bar, where shown). Sampled rows, rich in hits. Any-hit rate of the full collection: about 5.5%.

Cc1cc(C)nc(NNC(=O)c2ccccc2O)n1	none
CCOC(=O)CNC(=O)CSc1ncnc2c1cnn2-c1ccccc1	none (no result: HSV augment)
Clc1ccc(CCNc2ncnc3nc[nH]c23)cc1	STAT3 inh-1 52 | STAT3 inh-2 inactive | NFkB inh 2 inactive | STAT1 inh STAT3c inactive
CN1/C(=C\C(=O)C[n+]2ccc3ccccc3c2)C(C)(C)c2ccccc21	STAT3 inh-1 73 | STAT3 inh-2 74 | NFkB inh 2 inactive | STAT1 inh STAT3c inactive
CCOC(=O)c1ccccc1N/C=C/C(=O)c1ccccc1	none (no result: KCC2 mod)
COc1ccc(-n2c(-c3ccc(Br)cc3)c[n+]3c2SC(C)C3)cc1 (stereo unspecified)	STAT3 inh-1 45.9 | STAT3 inh-2 inactive | NFkB inh 2 inactive | STAT1 inh STAT3c 22.2
Cc1ccc(S(=O)(=O)N2CCN(CCC#N)CC2)cc1	none
Cc1nc(C)c(C(=O)Nc2ccc(Oc3ccccc3)cc2)o1	STAT3 inh-1 55.1, KCC2 mod -4.01 | STAT3 inh-2 inactive | NFkB inh 2 inactive | STAT1 inh STAT3c inactive
Nc1ccc(Br)cc1Br	none (no result: STAT3 inh-1, STAT1 activator, STAT1 blocker, STAT3 act, KCC2 mod)
O=C(N/N=C1\CC2CC=CC12)c1ccccc1Cl (stereo unspecified)	none
CCOC(=O)c1ccc2nc(NC(=O)c3ccco3)sc2c1	STAT3 inh-1 54 (no result: HSV augment) | STAT3 inh-2 inactive | NFkB inh 2 inactive | STAT1 inh STAT3c inactive
Cc1scc(-c2n[nH]c(=S)n2Cc2ccccc2)c1C	none
FC(F)(F)c1ccc(N2CCN(c3cc(-c4ccccc4)nc4ncnn34)CC2)nc1	STAT3 inh-1 48.1 (no result: KCC2 mod) | STAT3 inh-2 46.2 | NFkB inh 2 14.9 | STAT1 inh STAT3c 27.2
Cc1cc(CN(C)C(=O)c2cc(COc3ccc4ncccc4c3)on2)on1	STAT3 inh-1 58 | STAT3 inh-2 56 | NFkB inh 2 19 | STAT1 inh STAT3c 19
CCc1nc2c(c(SC)nn2-c2ccccc2)c(N)c1C(=O)OC	none (no result: KCC2 mod)
Cc1cccc(-c2cc3c(N=O)c4ccccc4c-3n[nH]2)c1	STAT3 inh-1 50 | STAT3 inh-2 inactive | NFkB inh 2 inactive | STAT1 inh STAT3c inactive
CCCOc1ccc(/C=N/NC(=S)Nc2ccccc2[N+](=O)[O-])c(O)c1	STAT3 inh-1 92 | STAT3 inh-2 48 | NFkB inh 2 inactive | STAT1 inh STAT3c inactive
COc1cc([N+](=O)[O-])cc(/C=N/NC(=O)C(C)Nc2ccccc2C)c1O (stereo unspecified)	none
Cc1nc2ccccc2n1CC(O)COCC1CC=CCC1 (stereo unspecified)	STAT3 inh-1 44.3 | STAT3 inh-2 inactive | NFkB inh 2 inactive | STAT1 inh STAT3c inactive
COc1ccc(NC(=O)C2CCN(S(=O)(=O)c3c(C)noc3C)CC2)cc1Cl	none (no result: KCC2 mod)
COc1cccc(C(=O)/C=C/Nc2cccc(O)c2)c1	STAT3 inh-1 102, HSV augment inconclusive (no result: KCC2 mod) | STAT3 inh-2 96 | NFkB inh 2 14 | STAT1 inh STAT3c 23
Cc1ccc(C2CC(=O)c3cnn(-c4nc(C)cc(C)n4)c3C2)cc1 (stereo unspecified)	none
Cc1nn(Cc2cccc(C(N)=O)c2)c(C)c1Br	none (no result: STAT3 inh-1, STAT1 activator, STAT1 blocker, STAT3 act)
O=Nc1c2cc(-c3ccccc3)[nH]nc-2c2ccccc12	STAT3 inh-1 98 (no result: KCC2 mod) | STAT3 inh-2 48 | NFkB inh 2 30 | STAT1 inh STAT3c inactive
O=C(NN1C(=O)c2ccccc2C1=O)C1C2CCCCC21 (stereo unspecified)	none
Cc1nn(C)c(C(=O)NCc2ccc(Cl)cc2)c1Cl	STAT3 inh-1 55.9 | STAT3 inh-2 64.8 | NFkB inh 2 13.6 | STAT1 inh STAT3c 20.4
Cc1ccsc1/C=C/c1ccc2ccccc2n1	STAT3 inh-1 46.2 (no result: HSV augment) | STAT3 inh-2 46.0 | NFkB inh 2 20.0 | STAT1 inh STAT3c inactive
Cc1ccsc1/C=C1/NC(=O)N(Cc2ccc(F)cc2)C1=O	none
COc1ccc(CC(=O)Nc2cccc(SC)c2)cc1OC	STAT3 inh-1 47 | STAT3 inh-2 44 | NFkB inh 2 inactive | STAT1 inh STAT3c inactive
O=C(/C=C/Nc1ccccc1)c1ccccc1	STAT3 inh-1 67 (no result: HSV augment) | STAT3 inh-2 inactive | NFkB inh 2 inactive | STAT1 inh STAT3c inactive
Cc1cccc(C)c1OCC(=O)NCC1CCCO1 (stereo unspecified)	none
CCC(O)C1CCN(C(=O)c2cc(COc3ccc4ncccc4c3)on2)CC1 (stereo unspecified)	STAT3 inh-1 84 | STAT3 inh-2 84 | NFkB inh 2 29 | STAT1 inh STAT3c 27
COC(=O)c1cc(NC(=O)Cc2ccc(OC)c(OC)c2)cc(C(=O)OC)c1	none
CCCc1nnc(NC(=O)CCC(=O)N2CCN(CCOc3ccc(C)cc3)CC2)s1	STAT3 inh-1 50 | STAT3 inh-2 inactive | NFkB inh 2 inactive | STAT1 inh STAT3c inactive
O=C(/C=C/Nc1ccc(F)cc1Br)c1ccccc1	STAT3 inh-1 86 | STAT3 inh-2 76 | NFkB inh 2 62 | STAT1 inh STAT3c 33
O=C(N/N=C/c1ccccc1O)c1cccc(C(F)(F)F)c1	none
N#Cc1cnn2ccc(-c3ccc4c(c3)CCC4)nc12	none
O=C(NC(=S)N1CCCc2ccccc21)c1ccc([N+](=O)[O-])cc1	none (no result: KCC2 mod)
CC(=O)c1c(C)[nH]c(C(=O)COc2cc(C)cc(C)c2)c1C	STAT3 inh-1 44 | STAT3 inh-2 inactive | NFkB inh 2 inactive | STAT1 inh STAT3c inactive
CNC1=C(N(C(C)=O)c2ccc(Br)cc2)C(=O)c2ccccc2C1=O	STAT3 inh-1 49.2 | STAT3 inh-2 52.6 | NFkB inh 2 30.7 | STAT1 inh STAT3c 40.6
Cc1cccc(/C=N/NC(=O)Cn2nc(C)cc2C)n1	none
O=C(/C=C/c1ccc(Cl)c([N+](=O)[O-])c1)Nc1ccc(N2CCCC2)c(Cl)c1	none
O=C1C=C(NC2=CC3OC(c4ccccc4)OCC3OC2=O)CCC1 (stereo unspecified)	STAT3 inh-1 51.2 | STAT3 inh-2 inactive | NFkB inh 2 20.7 | STAT1 inh STAT3c 17.8
COc1ccc(/C=N/NC(=S)Nc2ccccc2[N+](=O)[O-])cc1O	STAT3 inh-1 94 | STAT3 inh-2 83 | NFkB inh 2 inactive | STAT1 inh STAT3c inactive
CCC(SC1=N/C(=C/c2ccccc2OC)C(=O)N1c1ccccc1)C(=O)Nc1cc(C)on1 (stereo unspecified)	none
CCOc1ccc2nc(NC(=O)c3ccoc3C)sc2c1	STAT3 inh-1 79 | STAT3 inh-2 47 | NFkB inh 2 14 | STAT1 inh STAT3c inactive
CCc1ccc(-c2nc(-c3ccncc3)no2)cc1	STAT3 inh-1 57.0 | STAT3 inh-2 inactive | NFkB inh 2 inactive | STAT1 inh STAT3c inactive
Cc1ccc(N=c2c([N+](=O)[O-])nn(-c3ccc4c(c3)OCCO4)n2O)c(Cl)c1	STAT3 inh-1 48.8 (no result: KCC2 mod) | STAT3 inh-2 inactive | NFkB inh 2 inactive | STAT1 inh STAT3c inactive
